ChEMBL document CHEMBL4706573, “Synthesis and evaluation of thiophene based small molecules as potent inhibitors of Mycobacterium tuberculosis” (Eur J Med Chem, 2020)
Converted amounts (≈) assume the structure as drawn. The source made the active and inactive calls. The rule behind the calls is not given here.

Tests used:
[1] = system: THP-1; test: Cytotoxicity against human THP-1 cells assessed as reduction in cell viability measured after 96 hrs by WST1 assay; format: cell-based; conditions: thp-1, 96 h
How it was run: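 THP-1 cells seeded at 20,000/well with 20 ng/ml PMA for 48 h. Cells then washed and rested 24 h in RPMI with 10% FBS. Drug dilutions in RPMI complete medium added in triplicate for 96 h. Viability read by WST-1 reagent after a 30 min incubation.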

[2] = system: Mycobacterium tuberculosis; test: Antimycobacterial activity against Mycobacterium tuberculosis H37Rv after 10 to 14 days; format: functional; conditions: time 10-14 day
How it was run: (§1)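 MIC99 determined in whole cells, tested in triplicate with INH as the positive control. Strains were wild-type, pMV306, pMV306-pks13 and INH-resistant mc2 497. Susceptibility was scored relative to the parental strain: S where the MIC99 was at most 2x the parental MIC99.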

[3] = system: Mycobacterium tuberculosis; test: Antimycobacterial activity against Mycobacterium tuberculosis expressing pMV306 after 10 to 14 days; format: functional, organism-based; conditions: time 10-14 day; how it was run: as §1
[4] = system: Mycobacterium tuberculosis; test: Antimycobacterial activity against early-logarithmic cultures of Mycobacterium tuberculosis H37Rv assessed as bacterial killing at 10 times MIC99 incubated for 7 days followed by 10-fold serial dilution and measured after 2 to 4 weeks; format: functional; conditions: time 2-5 weeks
How it was run: (§2)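 Early-logarithmic culture (OD600nm ~0.2) exposed to 10x MIC99 for 7 days. Bacteria then counted as CFU and compared with untreated samples. INH used as control.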

[5] = system: Mycobacterium tuberculosis; test: Antimycobacterial activity against Mycobacterium tuberculosis expressing pMV306-pks13 after 10 to 14 days; format: functional, organism-based; conditions: time 10-14 day; how it was run: as §1
[6] = system: Mycobacterium tuberculosis; test: Antimycobacterial activity against Mycobacterium tuberculosis infected in human THP-1 cells assessed as reduction in intracellular bacterial growth at 10 times MIC99 incubated for 4 days followed by 10-fold serial dilution and measured after 3 to 4 weeks relative to control; format: functional; conditions: time 32 day
How it was run: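 THP-1 cells infected and then washed twice with 1x PBS. Infected macrophages overlaid with RPMI containing drug for 4 days. Lysed on day 0 and day 4 with 1x PBST (0.1% Triton X-100). Tenfold serial dilutions plated on MB 7H11 agar, incubated at 37 °C for 3-4 weeks, then CFU counted. INH used as control.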

[7] = system: Mycobacterium tuberculosis; test: Antimycobacterial activity against early-logarithmic cultures of Mycobacterium tuberculosis H37Rv assessed as reduction in bacterial load at 10 times MIC99 incubated for 7 days followed by 10-fold serial dilution and measured after 2 to 4 weeks; format: functional; conditions: time 2-5 weeks; how it was run: as §2
[8] = system: Mycobacterium tuberculosis; test: Ratio of MIC99 for antimycobacterial activity against Mycobacterium tuberculosis H37Rv to MIC99 for antimycobacterial activity against Mycobacterium tuberculosis H37Rv in presence of bedaquiline; format: functional
How it was run: (§3)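 Two-drug checkerboard: lead compound serially diluted twofold along one axis, cross-diluted twofold with a TB drug (RIF, INH, LEVO, BDQ or PA-824) to form combinations. FICI calculated for each combination.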

[9] = system: Mycobacterium tuberculosis; test: Antimycobacterial activity against Mycobacterium tuberculosis H37Rv assessed as FICI in presence of pretomanid by checkerboard assay; format: functional; how it was run: as §3
[10] = system: Mycobacterium tuberculosis; test: Antimycobacterial activity against Mycobacterium tuberculosis H37Rv assessed as FICI in presence of levofloxacin by checkerboard assay; format: functional; how it was run: as §3
[11] = system: Mycobacterium tuberculosis; test: Antimycobacterial activity against Mycobacterium tuberculosis H37Rv assessed as FICI in presence of isoniazid by checkerboard assay; format: functional; how it was run: as §3
[12] = system: Mycobacterium tuberculosis; test: Antimycobacterial activity against Mycobacterium tuberculosis H37Rv assessed as FICI in presence of bedaquiline by checkerboard assay; format: functional; how it was run: as §3
[13] = system: Mycobacterium tuberculosis; test: Antimycobacterial activity against Mycobacterium tuberculosis H37Rv assessed as FICI in presence of rifampicin by checkerboard assay; format: functional; how it was run: as §3

COC(=O)c1cc(-c2ccc(F)cc2)sc1NC(=O)NC1CC1
Activity [1]: > 50 µM
MIC99 [2]: > 10 µM

COC(=O)c1cc(-c2ccc(F)cc2)sc1NC(=O)N1CCCC1
Activity [1]: > 50 µM
MIC99 [2]: > 10 µM

NNC(=O)c1ccncc1 [ISONIAZID]
Activity [3]: Active
Activity [4]: >4 log10CFU
Activity [1]: > 50 µM
Activity [5]: Active
MIC99 [2]: 0.19 µM (≈ 0.0261 µg/mL)
fold change (FC) [6]: 200

CCOC(=O)c1cc(-c2ccccc2)sc1NC(=O)N1CCOCC1
Activity [1]: > 50 µM
MIC99 [2]: > 10 µM

CCOC(=O)c1cc(-c2ccccc2)sc1NC(=O)CBr
Activity [3]: Active
Activity [1]: > 50 µM
Activity [5]: Active
MIC99 [2]: 0.78 µM (≈ 0.287 µg/mL)

CCOC(=O)c1cc(-c2ccccc2)sc1NC(=O)N(C)C
Activity [1]: > 50 µM
MIC99 [2]: > 10 µM

CCOC(=O)c1cc(-c2ccccc2)sc1NC(N)=O
Activity [1]: > 50 µM
MIC99 [2]: > 10 µM

COC(=O)c1cc(-c2ccc(F)cc2)sc1NC(=O)NC(C)C
Activity [1]: > 50 µM
MIC99 [2]: > 10 µM

CCOC(=O)c1cc(-c2ccccc2)sc1NC(=O)c1ccc(C#N)cc1
Activity [1]: > 50 µM
MIC99 [2]: > 10 µM

COC(=O)c1cc(-c2ccccc2)sc1NC(=O)CCl
FC [7]: 10
Activity [3]: Active
Ratio [8]: 8
fractional inhibitory concentration index (FICI) [9]: 0.625
Activity [1]: > 50 µM
Activity [5]: Active
fractional inhibitory concentration index (FICI) [10]: 0.562
fractional inhibitory concentration index (FICI) [11]: 0.562
MIC99 [2]: 0.19 µM (≈ 0.0589 µg/mL)
fractional inhibitory concentration index (FICI) [12]: 0.25
fold change (FC) [6]: 5
fractional inhibitory concentration index (FICI) [13]: 0.625

CCOC(=O)c1cc(-c2ccccc2)sc1NC(=O)N1CCCC1
Activity [1]: > 50 µM
MIC99 [2]: > 10 µM

CCOC(=O)c1cc(-c2ccccc2)sc1NC(=O)c1ccc(C)cc1
Activity [1]: > 50 µM
MIC99 [2]: > 10 µM

COC(=O)c1cc(-c2cc3ccccc3s2)sc1NC(=O)CCl
Activity [3]: Active
Activity [1]: > 50 µM
Activity [5]: Active
MIC99 [2]: 0.78 µM (≈ 0.285 µg/mL)

COC(=O)c1cc(-c2cc(F)cc(F)c2)sc1NC(=O)CCl
Activity [3]: Active
Activity [1]: > 50 µM
Activity [5]: Active
MIC99 [2]: 0.78 µM (≈ 0.27 µg/mL)

CCOC(=O)c1cc(-c2ccccc2)sc1NC(=O)Nc1ccccc1
Activity [1]: > 50 µM
MIC99 [2]: > 10 µM

CCOC(=O)c1cc(-c2ccccc2)sc1NC(=O)NC
Activity [1]: > 50 µM
MIC99 [2]: > 10 µM

COC(=O)c1cc(-c2ccc(F)cc2)sc1NC(=O)N1CCCCC1
Activity [1]: > 50 µM
MIC99 [2]: > 10 µM

CCOC(=O)c1cc(-c2ccccc2)sc1NC(=O)NC1CC1
Activity [1]: > 50 µM
MIC99 [2]: 1.56 µM (≈ 0.515 µg/mL)

COC(=O)c1ccsc1NC(=O)CCl
FC [7]: 10
Activity [3]: Active
Ratio [8]: 4
fractional inhibitory concentration index (FICI) [9]: 1
Activity [1]: > 50 µM
Activity [5]: Active
fractional inhibitory concentration index (FICI) [10]: 0.562
fractional inhibitory concentration index (FICI) [11]: 0.75
MIC99 [2]: 0.19 µM (≈ 0.0444 µg/mL)
fractional inhibitory concentration index (FICI) [12]: 0.5
fold change (FC) [6]: 2.5
fractional inhibitory concentration index (FICI) [13]: 0.75
